Results published in ChEMBL document CHEMBL4689842, “EUbOPEN Chemogenomics Library wave 1” (2021).

System: U2OS
Experiment: Multiplex assay against U2OS
Assay type: toxicity, cell-based
Details: human
Method in brief: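 Phenotypes for tubulin, mitochondrial mass and membrane permeability are expressed as per cents of healthy-nucleus cells. Cells were stained live at seeding with Hoechst33342, BioTracker Green Microtubule Cytoskeleton Dye, MitoTracker Red and Annexin V Alexa Fluor 680, then imaged after compound addition on a CQ1 microscope at 37°C and 5% CO2. Machine-learning gating in CellPathfinder separated Hoechst high-intensity objects from normal cells, divided normal cells by nuclear state (healthy, pyknosed, fragmented) and divided pyknosed cells into mitotic or apoptotic.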

[1] = 12 h, 1 µM, compound concentration 1 uM, replicate 1
[2] = 12 h, 1 µM, compound concentration 1 uM, replicate 2
[3] = 12 h, 10 µM, compound concentration 10 uM, replicate 1
[4] = 12 h, 10 µM, compound concentration 10 uM, replicate 2
[5] = 24 h, 1 µM, compound concentration 1 uM, replicate 1
[6] = 24 h, 1 µM, compound concentration 1 uM, replicate 2
[7] = 24 h, 10 µM, compound concentration 10 uM, replicate 1
[8] = 24 h, 10 µM, compound concentration 10 uM, replicate 2
[9] = 48 h, 1 µM, compound concentration 1 uM, replicate 1
[10] = 48 h, 1 µM, compound concentration 1 uM, replicate 2
[11] = 48 h, 10 µM, compound concentration 10 uM, replicate 1
[12] = 48 h, 10 µM, compound concentration 10 uM, replicate 2

CCc1ccc(OCc2ccccc2C(=O)Nc2ccc3nc(C)cc(N)c3c2)cc1.Cl
Population Apoptotic (%) [1]: 80%
Population Fragmented Nuclei (%) [1]: 25%
Population Healthy Nuclei (%) [1]: 34%
Population Hoechst High Intensity Objects (%) [1]: 10%
Population Membrane Permeable-Phenotype (%) [1]: 27%
Population Mitochondria Different-Phenotype (%) [1]: 95%
Population Mitotic Cells (%) [1]: 19%
Population Normal (%) [1]: 89%
Population Pyknosed Nuclei (%) [1]: 40%
Population Tubulin-Different-Phenotype (%) [1]: 87%
Total Cell Count [1]: 191
Population Apoptotic (%) [2]: 71%
Population Fragmented Nuclei (%) [2]: 33%
Population Healthy Nuclei (%) [2]: 33%
Population Hoechst High Intensity Objects (%) [2]: 16%
Population Membrane Permeable-Phenotype (%) [2]: 28%
Population Mitochondria Different-Phenotype (%) [2]: 92%
Population Mitotic Cells (%) [2]: 28%
Population Normal (%) [2]: 84%
Population Pyknosed Nuclei (%) [2]: 33%
Population Tubulin-Different-Phenotype (%) [2]: 85%
Total Cell Count [2]: 68
Population Apoptotic (%) [3]: 78%
Population Fragmented Nuclei (%) [3]: 9%
Population Healthy Nuclei (%) [3]: 22%
Population Hoechst High Intensity Objects (%) [3]: 7%
Population Membrane Permeable-Phenotype (%) [3]: 75%
Population Mitotic Cells (%) [3]: 21%
Population Normal (%) [3]: 92%
Population Pyknosed Nuclei (%) [3]: 68%
Population Tubulin-Different-Phenotype (%) [3]: 97%
Total Cell Count [3]: 129
Population Apoptotic (%) [4]: 76%
Population Fragmented Nuclei (%) [4]: 8%
Population Healthy Nuclei (%) [4]: 14%
Population Hoechst High Intensity Objects (%) [4]: 12%
Population Membrane Permeable-Phenotype (%) [4]: 100%
Population Mitochondria Different-Phenotype (%) [4]: 100%
Population Mitotic Cells (%) [4]: 23%
Population Normal (%) [4]: 87%
Population Pyknosed Nuclei (%) [4]: 77%
Population Tubulin-Different-Phenotype (%) [4]: 100%
Total Cell Count [4]: 50
Population Apoptotic (%) [5]: 90%
Population Fragmented Nuclei (%) [5]: 44%
Population Healthy Nuclei (%) [5]: 16%
Population Hoechst High Intensity Objects (%) [5]: 11%
Population Membrane Permeable-Phenotype (%) [5]: 57%
Population Mitochondria Different-Phenotype (%) [5]: 94%
Population Mitotic Cells (%) [5]: 9%
Population Normal (%) [5]: 88%
Population Pyknosed Nuclei (%) [5]: 38%
Population Tubulin-Different-Phenotype (%) [5]: 73%
Total Cell Count [5]: 234
Population Apoptotic (%) [6]: 83%
Population Fragmented Nuclei (%) [6]: 25%
Population Healthy Nuclei (%) [6]: 28%
Population Hoechst High Intensity Objects (%) [6]: 17%
Population Membrane Permeable-Phenotype (%) [6]: 27%
Population Mitochondria Different-Phenotype (%) [6]: 90%
Population Mitotic Cells (%) [6]: 16%
Population Normal (%) [6]: 82%
Population Pyknosed Nuclei (%) [6]: 46%
Population Tubulin-Different-Phenotype (%) [6]: 63%
Total Cell Count [6]: 92
Population Apoptotic (%) [7]: 79%
Population Fragmented Nuclei (%) [7]: 7%
Population Healthy Nuclei (%) [7]: 13%
Population Hoechst High Intensity Objects (%) [7]: 12%
Population Membrane Permeable-Phenotype (%) [7]: 54%
Population Mitochondria Different-Phenotype (%) [7]: 100%
Population Mitotic Cells (%) [7]: 20%
Population Normal (%) [7]: 87%
Population Pyknosed Nuclei (%) [7]: 78%
Population Tubulin-Different-Phenotype (%) [7]: 95%
Total Cell Count [7]: 127
Population Apoptotic (%) [8]: 70%
Population Fragmented Nuclei (%) [8]: 15%
Population Healthy Nuclei (%) [8]: 38%
Population Hoechst High Intensity Objects (%) [8]: 31%
Population Membrane Permeable-Phenotype (%) [8]: 47%
Population Mitochondria Different-Phenotype (%) [8]: 94%
Population Mitotic Cells (%) [8]: 30%
Population Normal (%) [8]: 68%
Population Pyknosed Nuclei (%) [8]: 45%
Population Tubulin-Different-Phenotype (%) [8]: 94%
Total Cell Count [8]: 47
Population Apoptotic (%) [9]: 96%
Population Fragmented Nuclei (%) [9]: 46%
Population Healthy Nuclei (%) [9]: 3%
Population Hoechst High Intensity Objects (%) [9]: 15%
Population Membrane Permeable-Phenotype (%) [9]: 75%
Population Mitochondria Different-Phenotype (%) [9]: 100%
Population Mitotic Cells (%) [9]: 3%
Population Normal (%) [9]: 84%
Population Pyknosed Nuclei (%) [9]: 50%
Population Tubulin-Different-Phenotype (%) [9]: 75%
Total Cell Count [9]: 377
Population Apoptotic (%) [10]: 100%
Population Fragmented Nuclei (%) [10]: 29%
Population Healthy Nuclei (%) [10]: 37%
Population Hoechst High Intensity Objects (%) [10]: 28%
Population Membrane Permeable-Phenotype (%) [10]: 71%
Population Mitochondria Different-Phenotype (%) [10]: 92%
Population Mitotic Cells (%) [10]: 0%
Population Normal (%) [10]: 71%
Population Pyknosed Nuclei (%) [10]: 32%
Population Tubulin-Different-Phenotype (%) [10]: 78%
Total Cell Count [10]: 140
Population Apoptotic (%) [11]: 84%
Population Fragmented Nuclei (%) [11]: 9%
Population Healthy Nuclei (%) [11]: 12%
Population Hoechst High Intensity Objects (%) [11]: 11%
Population Membrane Permeable-Phenotype (%) [11]: 40%
Population Mitochondria Different-Phenotype (%) [11]: 95%
Population Mitotic Cells (%) [11]: 16%
Population Normal (%) [11]: 88%
Population Pyknosed Nuclei (%) [11]: 77%
Population Tubulin-Different-Phenotype (%) [11]: 90%
Total Cell Count [11]: 130
Population Apoptotic (%) [12]: 100%
Population Fragmented Nuclei (%) [12]: 47%
Population Healthy Nuclei (%) [12]: 43%
Population Hoechst High Intensity Objects (%) [12]: 63%
Population Membrane Permeable-Phenotype (%) [12]: 60%
Population Mitochondria Different-Phenotype (%) [12]: 90%
Population Mitotic Cells (%) [12]: 0%
Population Normal (%) [12]: 36%
Population Pyknosed Nuclei (%) [12]: 8%
Total Cell Count [12]: 52
